Compound activity (PubChem BioAssay)
Only some compounds are listed: those with a hit (about 2.2% of all), similar ones and a draw of the others.
GAA850 FXN act – frataxin GAA850 promoter activation; 360,000 tested, 0.56% active; HEK293 lucGAA850 FXN promoter luciferase reporter, 24 h; percent of 10 µM SAHA response; activation, % at 6 µM;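 active = activation above the average of all compounds screened plus 3 SD, cutoff fixed separately per campaign, cut at about 7.5% in these data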;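 note: 0% = DMSO wells and 100% = 10 µM SAHA wells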
NR2E3 ag-1 – activates human NR2E3 receptor; CHO-S Gal4-NCOR/VP16-NR2E3 two-hybrid, luciferase; inhibition of corepressor binding, % at 3.98 µM; 360,000 tested, 0.35% active;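 active = inhibition above the mean of all tested compounds plus 3 SD, cut at about 70% in these data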;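 note: 0% = DMSO with NR2E3 transfected cells and 100% = cells lacking NR2E3 construct; higher means lower luciferase signal from less NR2E3 corepressor binding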
Target sequence (Q9Y5X4 whole entry, looked up, the tested form may be a part): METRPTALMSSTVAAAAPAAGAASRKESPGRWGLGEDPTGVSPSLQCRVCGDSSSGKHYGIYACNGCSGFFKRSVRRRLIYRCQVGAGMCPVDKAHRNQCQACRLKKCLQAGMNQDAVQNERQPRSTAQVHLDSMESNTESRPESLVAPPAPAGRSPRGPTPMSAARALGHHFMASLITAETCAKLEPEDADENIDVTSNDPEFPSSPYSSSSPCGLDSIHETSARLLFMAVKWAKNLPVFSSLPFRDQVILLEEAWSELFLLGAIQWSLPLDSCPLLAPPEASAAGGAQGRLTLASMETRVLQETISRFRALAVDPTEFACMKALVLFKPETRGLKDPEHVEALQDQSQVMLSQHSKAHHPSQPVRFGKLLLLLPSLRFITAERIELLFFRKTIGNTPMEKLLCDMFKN
Env fusion inh – inhibitors of HIV Env-mediated cell fusion | HeLa-JRFL Env/CEM21 cell fusion, luciferase | inhibition, % at 12.3 µM | 360,000 tested, 1.1% active;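 active = mean replicate inhibition score of at least 50 and every replicate individually at or above 50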;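 note: 0% = plate neutral controls and 100% = maraviroc near 300 nM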
GalR3 antagonist – blocks the human galanin receptor 3; O60755; HEK293 GalR3-CNG cAMP membrane potential fluorescence; galR3 body fused to GalR1 C-terminus; inhibition, % at 3 µM; 360,000 tested, 0.44% active;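 active = inhibition above the screen-wide average plus 3 SD, cut at about 13% in these data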;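 note: forskolin and galanin both at EC90 stimulate the cells; cAMP rise reported by CNG channel membrane potential dye signal; 0% = forskolin plus galanin with DMSO and 100% = forskolin alone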
Target sequence (O60755 1-299 limits assumed): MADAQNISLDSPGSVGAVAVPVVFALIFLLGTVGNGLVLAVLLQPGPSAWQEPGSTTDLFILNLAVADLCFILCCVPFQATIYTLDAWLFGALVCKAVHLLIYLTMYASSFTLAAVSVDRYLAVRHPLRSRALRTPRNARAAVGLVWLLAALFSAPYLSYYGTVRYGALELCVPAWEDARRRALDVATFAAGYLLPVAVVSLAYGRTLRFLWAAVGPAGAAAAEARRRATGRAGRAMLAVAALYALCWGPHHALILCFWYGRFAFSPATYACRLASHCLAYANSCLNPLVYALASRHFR
V-ATPase pH – yeast V-ATPase proton transport regulation by pHLuorin | S. cerevisiae, pHLuorin cytosolic pH fluorescence | response, % at 10 µM | 350,000 tested, 0.37% active | AID 504577; in the data active = response mostly above about 7.3%, no sharp cut-off; inactive = mostly below about 5.4%; note: actives read high
NR2E3 ag-2 – agonists of human nuclear receptor NR2E3; Q9Y5X4; GST-NR2E3/biotin-RetCOR TR-FRET, 1536-well; inhibition of corepressor binding, % at 4.78 µM; 320,000 tested, 0.12% active; AID 2300;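 active = percent inhibition above the cutoff of mean plus 3 SD of all tested compounds, set per screening campaign, cut at about 20% in these data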;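 note: 0% = DMSO wells and 100% = biotin wells as full block of FRET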
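System: GST-tagged NR2E3 plus biotinylated RetCOR corepressor; Buffer or medium: pH 7.5 Tris-based buffer; Probe or stimulus: RetCOR corepressor, biotinylated, 7 nM; Doses: compound at 4.8 µM, single dose; Schedule: 5 h incubation at 4 °C; Technique: time-resolved FRET; Evaluation: percent inhibition of TR-FRET ratio; Replication: one well per compound, singlicate testing.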
GalR3 antag conf – confirmation of human galanin receptor 3 antagonists; shares compounds with GalR3 antagonist; HEK293 GalR3 CNG cAMP biosensor, membrane potential fluorescence; galR3 fused to GalR1 carboxy tail; challenged with forskolin and galanin at EC90; inhibition, % at 3 µM; 1,600 tested, 59% active; AID 652245;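 active = inhibition above the primary screen's cutoff, the mean inhibition of all screened compounds plus 3 SD, cut at about 13% in these data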;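 note: 0% = forskolin plus galanin and 100% = forskolin alone with DMSO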
HEK-CNG parental – acts as nonspecific agonist in parental HEK-CNG cells; shares compounds with GalR3 antagonist; HEK293-CNG parental cells, cAMP membrane potential fluorescence; normalised: DMSO wells 0%, forskolin wells 100%; activation, % at 3 µM; 1,600 tested, 10% active; in the data active = activation above about 1.3%
* = called active by the depositor; nt = no result given; ! = not active in a repeat; [ ] = remark or other dose.

SMILES | GAA850 FXN act | NR2E3 ag-1 | Env fusion inh | GalR3 antagonist | V-ATPase pH | NR2E3 ag-2 | GalR3 antag conf | HEK-CNG parental
C[C@@H]1CCCCO[C@@H](CN(C)Cc2ccccc2)[C@@H](C)CN([C@@H](C)CO)C(=O)c2cc(NC(=O)C3CCCCC3)ccc2O1 | nt | nt | -2[16.7 µM] | nt | nt | nt | nt | nt
O=C(C[C@H]1CC[C@@H](NC(=O)C2CCC2)[C@@H](CO)O1)NC1CCCCC1 | nt | nt | -8[16.7 µM] | nt | nt | nt | nt | nt
C[C@H](CO)N1C[C@H](C)[C@H](CN(C)C(=O)C2CCCCC2)Oc2cc(C#CC3CC3)ccc2S1(=O)=O | nt | nt | 35[16.7 µM] | nt | nt | nt | nt | nt
Fc1ccc(/C=N/Nc2ncnc3nc[nH]c23)cc1F | 5 | -32 | -64 | 6 | 0 | -1 | nt | nt
C[C@H]1CN([C@@H](C)CO)C(=O)c2cccc(NC(=O)c3cnccn3)c2O[C@@H]1CN(C)S(=O)(=O)c1ccccc1 | nt | nt | -2[16.7 µM] | nt | nt | nt | nt | nt
COc1ccc(-c2cc(NC=O)c3ncc(-c4ccc(OC)c(OC)c4)n3c2)c(OC)c1 | 0 | 7 | -27 | 44* | nt | nt | 25* | 1
C[C@H](CO)N1C[C@H](C)[C@@H](CN(C)C(=O)Cc2ccncc2)Oc2ncc(C3=CCCC3)cc2C1=O | nt | nt | 1[16.7 µM] | nt | nt | nt | nt | nt
COCC(=O)N(C)C[C@H]1Oc2cc(-c3ccc(C#N)cc3)ccc2S(=O)(=O)N([C@H](C)CO)C[C@@H]1C | nt | nt | 13[16.7 µM] | nt | nt | nt | nt | nt
O=C(COC(=O)Cc1c(F)cccc1Cl)NC(=O)c1ccccc1 | -1 | -31 | 4 | -2 | 6 | -2 | nt | nt
CCCCC[C@H](C)N1C[C@H](COCc2ccccc2)Oc2cc(N3CCC[C@H]3C(N)=O)ccc2S1(=O)=O | nt | -11 | 44 | -2 | nt | nt | nt | nt
O=C(C[C@@H]1C=C[C@@H](NS(=O)(=O)c2ccc(F)cc2)[C@@H](CO)O1)NC1CCC1 | nt | nt | 11[16.7 µM] | nt | nt | nt | nt | nt
Oc1cccc(Oc2ncc(C(F)(F)F)cc2Cl)c1 | 1 | -1 | 17 | 13* | -1 | 3 | 1 | 0
CCCN(C)C[C@H]1OCCCC[C@@H](C)Oc2ccc(NC(=O)Nc3ccccc3)cc2C(=O)N([C@H](C)CO)C[C@@H]1C | nt | nt | -14[16.7 µM] | nt | nt | nt | nt | nt
C[C@@H]1CN([C@@H](C)CO)C(=O)c2cc(NS(=O)(=O)c3cn(C)cn3)ccc2O[C@@H](C)CCCCO[C@@H]1CN(C)C(=O)CCCN(C)C | nt | nt | -38[16.7 µM] | nt | nt | nt | nt | nt
CC(CC(=O)Nc1ccc(Cl)c(S(=O)(=O)N2CCOCC2)c1)c1ccccc1 (stereo not given) | -5 | 18 | 16 | 96* | 1 | nt | 120* | -1
NS(=O)(=O)c1ccc(CCNC(=O)CN2CCC(Cc3ccccc3)CC2)cc1 | -2 | -10 | 29 | 15* | -2 | 3 | 6 | 0
C=CCn1c(SC2CCOC2=O)nc2sc(C)c(C)c2c1=O (stereo not given) | 1 | -20 | 29 | 35* | 3 | -2 | 36* | 0
CC(C)CC[n+]1ccccc1/C=C/c1ccc(N(C)C)cc1 | -9 | -16 | 61* | 31* | -3 | -8 | 47* | 16*
C#Cc1ccc(NC(=O)C2(C)CCN2C(=O)Cc2ccc(C(C)C)cc2)cc1 (stereo not given) | -2 | 19 | 25 | 84* | nt | nt | 92* | 0
CN(C)C(=O)[C@@H]1[C@@H](CO)[C@@H]2Cn3c(ccc(C4=CCCCC4)c3=O)[C@@H]2N1Cc1ccccn1 | nt | nt | 11[16.7 µM] | nt | nt | nt | nt | nt
CC(=O)N/C(=C/c1ccc2c(c1)OCO2)C(=O)NC(Cc1ccccc1)C(=O)O (stereo not given) | 0 | -11 | 4 | 16* | -1 | -1 | 0 | 0
C[C@@H]1CN([C@H](C)CO)C(=O)c2cc(NC(=O)Cc3ccccc3)ccc2O[C@@H](C)CCCCO[C@H]1CN(C)C(=O)c1ccccc1 | nt | nt | -3[16.7 µM] | nt | nt | nt | nt | nt
COc1cc(CC(=O)OCC(=O)NC2CC2)cc(OC)c1OC | 1 | -22 | 2 | -3 | 2 | 2 | nt | nt
CC1CCN(C(=O)/C(=C\c2cccs2)NC(=O)c2ccccc2)CC1 | -1 | -7 | 10 | 19* | -2 | 0 | 8 | 0
CCc1nnc(NC(=O)c2nc3nc(C)cc(C)n3n2)s1 | -3 | -13 | nt | 13* | 1 | -7 | 0 | 0
SMILES | GAA850 FXN act | NR2E3 ag-1 | Env fusion inh | GalR3 antagonist | V-ATPase pH | NR2E3 ag-2 | GalR3 antag conf | HEK-CNG parental
Cc1nn2c(N)c(C#N)cnc2c1-c1ccc(Cl)cc1 | 5 | 3 | nt | -1 | -1 | -2 | nt | nt
CCOc1cc(C2C3=C(CC(C)(C)CC3=O)Nc3n[nH]c(C)c32)ccc1O (stereo not given) | 2 | -2 | 13 | 31* | -1 | 0 | 40* | 0
COc1ccc(C2c3cc(OC)c(OC)cc3CC3C(=O)OCC32)cc1OC (stereo not given) | 1 | -33 | 26 | 62* | 2 | nt | 65* | 0
CCOc1ccc(CN(C(=O)c2cc(=O)c3cc(C)cc(C)c3o2)C2CCS(=O)(=O)C2)cc1 (stereo not given) | 2 | -17 | 14 | 17* | 2 | 3 | 2 | 0
C[C@@H]1CCCCO[C@@H](CN(C)Cc2ccncc2)[C@H](C)CN([C@H](C)CO)C(=O)c2cc(NC(=O)C3CCCCC3)ccc2O1 | nt | nt | -1[16.7 µM] | nt | nt | nt | nt | nt
O=C(/C=C/c1cccs1)c1ccc(NC(=O)c2ccccc2F)cc1 | 2 | -6 | nt | 2 | 1 | 1 | nt | nt
C[C@@H]1CCCCO[C@H](CN(C)Cc2ccc(C(F)(F)F)cc2)[C@@H](C)CN([C@H](C)CO)C(=O)c2cc(NC(=O)Cc3ccccc3)ccc2O1 | nt | nt | 12[16.7 µM] | nt | nt | nt | nt | nt
CCNC(=O)Nc1ccc2c(c1)C(=O)N(C)[C@@H]1CC[C@H](CC(=O)NCc3ccc(F)cc3)O[C@@H]1CO2 | nt | nt | 4[16.7 µM] | nt | nt | nt | nt | nt
C#Cc1ccc(NC(=O)C2(C)CCN2C(=O)Cc2ccc(C(C)(C)C)cc2)cc1 (stereo not given) | -3 | 37 | 47 | 27* | nt | nt | 94* | 0
C[C@@H]1CCCCO[C@@H](CN(C)C(=O)NC2CCCCC2)[C@@H](C)CN([C@H](C)CO)C(=O)c2cc(NC(=O)c3ccccc3)ccc2O1 | nt | nt | 16[16.7 µM] | nt | nt | nt | nt | nt
Cn1nnnc1Sc1ncnc2scc(-c3cccc(S(C)(=O)=O)c3)c12 | -10 | -14 | -303 | 0 | -4 | 5 | nt | nt
O=C(N=Nc1c(O)[nH]c2ccccc12)Nc1ccccc1 | 0 | -106 | -72 | -5 | 9 | nt | nt | nt
Cc1ccc2c(c1)C(=O)C(=O)N2CC(=O)Nc1ccccc1NC(=O)c1ccccn1 | 0 | -26 | 4 | 20* | -1 | 3 | 5 | 1
CO[C@H]1CN(C)C(=O)c2cc(NC(C)=O)ccc2OC[C@H](C)N(C(=O)c2ccc(F)cc2)C[C@H]1C | nt | nt | -1[16.7 µM] | nt | nt | nt | nt | nt
